Measured values reported in ChEMBL document CHEMBL4177566, “Rational design, synthesis and preliminary antitumor activity evaluation of a chlorambucil derivative with potent DNA/HDAC dual-targeting inhibitory activity” (Bioorg Med Chem Lett, 2017).
Activity calls are given as the source filed them. The rule behind the calls is not given here.

Experiments:
A-375 [1] = assay: Induction of apoptosis in human A375 cells assessed as necrotic cells at 2 uM after 72 hrs by Annexin/propidium iodide staining based flow cytometry (reference value: 1.36%); format: functional
A-375 [2] = assay: Induction of apoptosis in human A375 cells assessed as necrotic cells at 16 uM after 72 hrs by Annexin/propidium iodide staining based flow cytometry (reference value: 1.36%); format: functional
A-375 [3] = assay: Induction of apoptosis in human A375 cells assessed as live cells at 2 uM after 72 hrs by Annexin/propidium iodide staining based flow cytometry (reference value: 86.07%); format: functional
A-375 [4] = assay: Anticlonogenic activity against human A375 cells at 2 to 16 uM after 7 days by crystal violet staining based assay; format: functional, cell-based
A-375 [5] = assay: Induction of apoptosis in human A375 cells assessed as necrotic cells at 8 uM after 72 hrs by Annexin/propidium iodide staining based flow cytometry (reference value: 1.36%); format: functional
Homo sapiens = species on record: Homo sapiens; assay: Induction of DNA damage in human A375 cells assessed as increase in gammaH2AX level at 16 uM after 48 hrs by high throughput assay relative to control; format: cell-based
Summary of the method: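 A375 cells were exposed for 48 h at 8 and 16 µM. Histone H2AX phosphorylation (γH2AX, a double-strand-break marker) was detected with the EpiQuik In Situ DNA Damage Assay kit following the maker's protocol. Results are expressed as percent of the untreated control, as mean ± SD (n=3), with a t-test for significance.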

A-375 [6] = assay: Induction of apoptosis in human A375 cells assessed as late apoptotic cells at 2 uM after 72 hrs by Annexin/propidium iodide staining based flow cytometry (reference value: 6.95%); format: functional
A-375 [7] = assay: Antiproliferative activity against human A375 cells after 72 hrs by CCK8 assay; format: functional, cell-based; details: for IC50: A-375, 72 h
Summary of the method: (§1)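 CCK-8 viability read-out on four human cancer lines (HepG2, A549, HCT116, A375) over a range of concentrations. IC50 is the concentration that reduces viability to 50%. Values are means of three experiments.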

HepG2 = assay: Antiproliferative activity against human HepG2 cells after 72 hrs by CCK8 assay; format: functional, cell-based; details: for IC50: HepG2, 72 h; summary of the method: as §1
A-375 [8] = assay: Cell cycle arrest in human A375 cells assessed as accumulation at S phase at 8 uM after 72 hrs by propidium iodide staining based flow cytometry (reference value: 3.8%); format: functional
A549 = assay: Antiproliferative activity against human A549 cells after 72 hrs by CCK8 assay; format: functional, cell-based; details: for IC50: A549, 72 h; summary of the method: as §1
A-375 [9] = assay: Induction of apoptosis in human A375 cells assessed as late apoptotic cells at 16 uM after 72 hrs by Annexin/propidium iodide staining based flow cytometry (reference value: 6.95%); format: functional
A-375 [10] = assay: Cell cycle arrest in human A375 cells assessed as accumulation at G2/M phase at 8 uM after 72 hrs by propidium iodide staining based flow cytometry (reference value: 12.6%); format: functional
A-375 [11] = assay: Induction of apoptosis in human A375 cells assessed as live cells at 8 uM after 72 hrs by Annexin/propidium iodide staining based flow cytometry (reference value: 86.07%); format: functional
HCT-116 = assay: Antiproliferative activity against human HCT116 cells after 72 hrs by CCK8 assay; format: functional, cell-based; details: for IC50: HCT-116, 72 h; summary of the method: as §1
A-375 [12] = assay: Cell cycle arrest in human A375 cells assessed as accumulation at G0/G1 phase at 8 uM after 72 hrs by propidium iodide staining based flow cytometry (reference value: 83.6%); format: functional
A-375 [13] = assay: Induction of apoptosis in human A375 cells assessed as early apoptotic cells at 16 uM after 72 hrs by Annexin/propidium iodide staining based flow cytometry (reference value: 1.62%); format: functional
A-375 [14] = assay: Induction of apoptosis in human A375 cells assessed as early apoptotic cells at 8 uM after 72 hrs by Annexin/propidium iodide staining based flow cytometry (reference value: 1.62%); format: functional
A-375 [15] = assay: Induction of apoptosis in human A375 cells assessed as live cells at 16 uM after 72 hrs by Annexin/propidium iodide staining based flow cytometry (reference value: 86.07%); format: functional
A-375 [16] = assay: Induction of apoptosis in human A375 cells assessed as early apoptotic cells at 2 uM after 72 hrs by Annexin/propidium iodide staining based flow cytometry (reference value: 1.62%); format: functional
A-375 [17] = assay: Induction of apoptosis in human A375 cells assessed as late apoptotic cells at 8 uM after 72 hrs by Annexin/propidium iodide staining based flow cytometry (reference value: 6.95%); format: functional
[18] = target: Histone deacetylase (Homo sapiens) (UniProt Q13547+O15379+Q9UBN7+Q92769+Q9UQL6+Q8WUI4+Q9BY41+Q96DB2+P56524+Q9UKV0+Q969S8); assay: Inhibition of HDAC in human HeLa nuclear extract up to 10000 uM preincubated with cells followed by flour de lys-green substrate addition measured after 1 hr by fluorescence assay
[19] = target: T1, Protein deacetylase HDAC6 (Homo sapiens, UniProt Q9UBN7); assay: Inhibition of recombinant human His-tagged HDAC6 expressed in baculovirus infected insect cells preincubated with enzyme followed by flour de lys-green substrate addition measured after 1 hr by fluorescence assay
T1 sequence (Q9UBN7 whole entry): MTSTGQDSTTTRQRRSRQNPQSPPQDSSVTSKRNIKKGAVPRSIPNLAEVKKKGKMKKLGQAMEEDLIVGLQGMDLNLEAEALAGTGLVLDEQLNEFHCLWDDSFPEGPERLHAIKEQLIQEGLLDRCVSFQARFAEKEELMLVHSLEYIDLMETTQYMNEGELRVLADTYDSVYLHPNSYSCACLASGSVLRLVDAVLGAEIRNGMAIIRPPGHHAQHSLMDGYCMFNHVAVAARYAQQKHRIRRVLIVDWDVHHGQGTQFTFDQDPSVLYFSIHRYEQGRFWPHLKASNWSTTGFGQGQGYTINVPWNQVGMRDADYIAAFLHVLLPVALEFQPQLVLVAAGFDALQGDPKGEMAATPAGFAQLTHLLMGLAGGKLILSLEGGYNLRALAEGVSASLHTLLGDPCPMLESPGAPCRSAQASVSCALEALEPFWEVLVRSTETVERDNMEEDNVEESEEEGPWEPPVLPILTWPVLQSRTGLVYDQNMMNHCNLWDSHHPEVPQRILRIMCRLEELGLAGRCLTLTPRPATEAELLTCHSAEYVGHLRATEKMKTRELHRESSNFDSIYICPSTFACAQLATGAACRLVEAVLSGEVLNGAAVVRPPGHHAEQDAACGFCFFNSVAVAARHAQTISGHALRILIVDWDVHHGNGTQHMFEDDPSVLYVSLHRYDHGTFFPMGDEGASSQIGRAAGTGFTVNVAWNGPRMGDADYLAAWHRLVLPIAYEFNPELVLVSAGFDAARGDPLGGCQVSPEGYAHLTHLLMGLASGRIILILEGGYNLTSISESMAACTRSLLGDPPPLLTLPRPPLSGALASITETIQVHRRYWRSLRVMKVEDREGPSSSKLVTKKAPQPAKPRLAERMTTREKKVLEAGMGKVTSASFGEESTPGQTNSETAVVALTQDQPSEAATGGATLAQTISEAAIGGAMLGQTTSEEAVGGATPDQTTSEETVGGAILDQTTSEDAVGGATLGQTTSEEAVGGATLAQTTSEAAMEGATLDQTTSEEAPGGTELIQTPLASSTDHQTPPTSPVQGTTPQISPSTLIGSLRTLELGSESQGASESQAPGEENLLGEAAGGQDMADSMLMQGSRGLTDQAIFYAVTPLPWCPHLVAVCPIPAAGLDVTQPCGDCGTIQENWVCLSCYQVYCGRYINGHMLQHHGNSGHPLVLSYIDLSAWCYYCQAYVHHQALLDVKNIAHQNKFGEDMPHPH

A-375 [20] = assay: Induction of apoptosis in human A375 cells after 72 hrs by Annexin/propidium iodide staining based flow cytometry; format: functional, cell-based
Histone deacetylase 1 = Histone deacetylase 1 (Homo sapiens, UniProt Q13547); assay: Inhibition of recombinant human HDAC1 (482 residues) expressed in baculovirus infected insect cells preincubated with enzyme followed by flour de lys-green substrate addition measured after 1 hr by fluorescence assay
Sequence of Histone deacetylase 1 (Q13547 whole entry): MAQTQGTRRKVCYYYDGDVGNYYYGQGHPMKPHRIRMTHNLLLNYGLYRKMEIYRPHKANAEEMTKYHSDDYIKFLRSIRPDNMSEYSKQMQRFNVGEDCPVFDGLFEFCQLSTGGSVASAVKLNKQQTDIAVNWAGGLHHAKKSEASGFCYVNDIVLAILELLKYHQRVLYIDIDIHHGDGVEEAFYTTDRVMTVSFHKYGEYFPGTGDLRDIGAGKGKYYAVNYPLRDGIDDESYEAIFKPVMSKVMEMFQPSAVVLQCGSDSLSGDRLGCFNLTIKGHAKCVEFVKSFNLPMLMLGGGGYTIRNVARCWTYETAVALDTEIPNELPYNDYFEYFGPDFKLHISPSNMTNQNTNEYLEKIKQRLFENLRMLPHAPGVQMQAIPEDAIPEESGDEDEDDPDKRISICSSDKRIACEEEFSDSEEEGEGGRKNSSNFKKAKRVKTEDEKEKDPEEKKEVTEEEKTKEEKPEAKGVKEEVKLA

A-375 [21] = assay: Anticlonogenic activity against human A375 cells after 7 days by crystal violet staining based assay; format: functional, cell-based
Histone deacetylase 2 = Histone deacetylase 2 (Homo sapiens, UniProt Q92769); assay: Inhibition of recombinant human HDAC2 preincubated with enzyme followed by flour de lys-green substrate addition measured after 1 hr by fluorescence assay
Sequence of Histone deacetylase 2 (Q92769 whole entry): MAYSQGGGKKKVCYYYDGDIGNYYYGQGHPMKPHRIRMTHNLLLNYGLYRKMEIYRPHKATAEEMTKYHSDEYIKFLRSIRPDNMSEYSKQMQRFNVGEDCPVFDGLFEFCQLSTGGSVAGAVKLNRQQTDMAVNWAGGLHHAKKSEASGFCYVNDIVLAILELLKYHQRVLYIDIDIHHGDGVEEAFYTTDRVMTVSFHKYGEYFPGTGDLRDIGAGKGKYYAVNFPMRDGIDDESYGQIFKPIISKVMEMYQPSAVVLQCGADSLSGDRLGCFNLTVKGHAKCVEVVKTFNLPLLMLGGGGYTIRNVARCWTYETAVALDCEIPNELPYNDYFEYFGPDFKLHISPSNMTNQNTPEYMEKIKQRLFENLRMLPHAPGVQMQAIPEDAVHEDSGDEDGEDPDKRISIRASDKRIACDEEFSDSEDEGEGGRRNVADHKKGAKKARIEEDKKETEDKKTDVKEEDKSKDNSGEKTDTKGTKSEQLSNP

Row | SMILES | Activity (A-375 [1]) [%] | Activity (A-375 [2]) [%] | Activity (A-375 [3]) [%] | Activity (A-375 [5]) [%] | Activity (Homo sapiens) [%] | Activity (A-375 [6]) [%] | IC50 (A-375 [7]) [µM] | IC50 (HepG2) [µM] | Activity (A-375 [8]) [%] | IC50 (A549) [µM] | Activity (A-375 [9]) [%] | Activity (A-375 [10]) [%] | Activity (A-375 [11]) [%] | IC50 (HCT-116) [µM] | Activity (A-375 [12]) [%] | Activity (A-375 [13]) [%] | Activity (A-375 [14]) [%] | Activity (A-375 [15]) [%] | Activity (A-375 [16]) [%] | Activity (A-375 [17]) [%] | also measured
1 | O=C(O)CCCc1ccc(N(CCCl)CCCl)cc1 [CHLORAMBUCIL] | 1.36 | 6.44 | 90.07 | 2.34 | 129 | 6.95 | 69.2 | 112 | 5.4 | 22.2 | 18.21 | 47.6 | 87.14 | 57.6 | 47 | 4.21 | 2.11 | 71.14 | 1.62 | 8.41 | Activity (A-375 [4]): Active
2 | O=C(CCCCCCC(=O)Nc1ccc(N(CCCl)CCCl)cc1)NO | 2.07 | 2.75 | 84.36 | 3.27 | 224 | 10.26 | 6.2 | 6.1 | 5.8 | 4.4 | 53.54 | 66.5 | 50.76 | 3.2 | 27.7 | 13.29 | 16.02 | 30.42 | 3.31 | 29.95 | inhibition [18]: Active; IC50 [19]: 0.62 µM; Activity (A-375 [20]): Dose-dependent effect; IC50 (Histone deacetylase 1): 0.27 µM; Activity (A-375 [7]): Dose-dependent effect; Activity (HepG2): Dose-dependent effect; Activity (A549): Dose-dependent effect; Activity (HCT-116): Dose-dependent effect; Activity (A-375 [21]): Dose-dependent effect; IC50 (Histone deacetylase 2): 0.24 µM
